Assays:
[1] = target: T1, Adrenergic receptor alpha-2 (Rattus norvegicus, UniProt P22086+P19328+P22909); assay: Alpha-2 adrenergic receptor antagonist activity in a rat vas deferens assay. Values ranges from 8.31-8.44; type: functional
T1 sequence (P22086 whole entry): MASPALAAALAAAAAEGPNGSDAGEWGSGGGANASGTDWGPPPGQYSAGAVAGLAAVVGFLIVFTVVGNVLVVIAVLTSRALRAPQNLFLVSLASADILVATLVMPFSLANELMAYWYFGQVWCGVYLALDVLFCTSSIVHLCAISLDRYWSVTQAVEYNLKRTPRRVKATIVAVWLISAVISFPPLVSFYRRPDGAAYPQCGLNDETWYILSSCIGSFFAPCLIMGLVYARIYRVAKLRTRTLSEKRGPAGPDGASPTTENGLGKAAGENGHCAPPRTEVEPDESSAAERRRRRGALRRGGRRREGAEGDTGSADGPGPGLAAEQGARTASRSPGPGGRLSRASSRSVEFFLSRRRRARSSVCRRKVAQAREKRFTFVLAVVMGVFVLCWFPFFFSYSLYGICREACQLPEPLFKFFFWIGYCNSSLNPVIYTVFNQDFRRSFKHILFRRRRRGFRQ
T1 sequence (P19328 whole entry): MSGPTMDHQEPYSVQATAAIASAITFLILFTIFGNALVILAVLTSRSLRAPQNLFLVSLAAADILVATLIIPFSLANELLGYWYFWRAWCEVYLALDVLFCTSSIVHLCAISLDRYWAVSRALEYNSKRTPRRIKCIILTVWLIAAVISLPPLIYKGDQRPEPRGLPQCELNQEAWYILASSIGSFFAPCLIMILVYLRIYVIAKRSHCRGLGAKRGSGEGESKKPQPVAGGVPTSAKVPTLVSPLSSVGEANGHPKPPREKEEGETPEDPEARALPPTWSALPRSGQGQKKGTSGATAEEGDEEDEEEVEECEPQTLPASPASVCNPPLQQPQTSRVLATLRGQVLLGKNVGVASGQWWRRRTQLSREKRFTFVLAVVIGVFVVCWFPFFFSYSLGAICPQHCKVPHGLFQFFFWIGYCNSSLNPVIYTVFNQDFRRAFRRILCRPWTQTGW
T1 sequence (P22909 whole entry): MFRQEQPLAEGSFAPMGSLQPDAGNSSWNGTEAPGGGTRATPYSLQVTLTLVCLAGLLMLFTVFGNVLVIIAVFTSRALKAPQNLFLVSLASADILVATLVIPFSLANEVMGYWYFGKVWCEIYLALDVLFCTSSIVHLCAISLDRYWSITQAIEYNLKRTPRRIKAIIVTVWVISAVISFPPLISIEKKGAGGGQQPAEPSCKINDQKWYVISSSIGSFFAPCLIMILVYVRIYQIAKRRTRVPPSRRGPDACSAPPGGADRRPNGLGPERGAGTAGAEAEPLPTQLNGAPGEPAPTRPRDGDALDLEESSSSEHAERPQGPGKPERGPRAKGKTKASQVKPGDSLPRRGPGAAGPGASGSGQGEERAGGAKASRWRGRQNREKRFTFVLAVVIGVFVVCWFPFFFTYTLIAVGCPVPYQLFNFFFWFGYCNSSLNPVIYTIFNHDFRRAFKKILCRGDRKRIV
How it was run: (§1)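 pA2 at presynaptic α2-adrenoreceptors in field-stimulated rat vas deferens. Tissue was held in Krebs solution (NaCl 118 mM, KCl 4.7 mM, CaCl2 2.5 mM, KH2PO4 1.2 mM, MgSO4 0.6 mM, NaHCO3 25 mM, dextrose 11.1 mM) gassed with 95% O2/5% CO2 at 30 °C. Stimulation was 3-ms pulses, 40 V, 0.1 Hz, with contractions recorded isometrically. Twitches were inhibited by clonidine (110 nM).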

[2] = target: T2, Adrenergic receptor alpha-2 (Rattus norvegicus) (UniProt P22086+P19328+P22909); assay: Alpha-2 adrenergic receptor antagonist activity compared to idazoxan; type: functional
How it was run: (§2)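 Vas deferens from rat or mouse; the mouse tissue was in Mg-free Krebs at 30 °C under 0.5 g tension, stimulated at 0.1 Hz, 3 ms, 100–140 V, giving a twitch of about 100 mg. […] Standard curves were run before and after the test curve.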

[3] = target: T2, Adrenergic receptor alpha-2 (Rattus norvegicus); assay: Presynaptic antagonist activity towards alpha-2 adrenergic receptor.; type: functional; how it was run: as §2
[4] = target: T3, Adrenergic receptor alpha-1 (Rattus norvegicus) (UniProt P15823+P23944+P43140); assay: post-synaptic antagonist activity towards alpha-1 adrenergic receptor was determined. Concentration giving a dose response to phenylephrine (idazoxan=1) was reported.; type: functional
How it was run: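 Rat anococcygeus, postsynaptic α1 antagonism. At least five phenylephrine concentration–response curves were run alone, then at least four with the antagonist present.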

[5] = target: T3, Adrenergic receptor alpha-1 (Rattus norvegicus); assay: Alpha-1 adrenergic receptor binding activity relative to idazoxan.; type: protein assay
[6] = target: T4, Adrenergic receptor alpha-1 (Rattus norvegicus, UniProt P15823+P23944+P43140); assay: Alpha-1 adrenergic receptor antagonist activity in a rat anococcygeus. Values ranges from 6.63-6.78; type: functional
T4 sequence (P15823 whole entry): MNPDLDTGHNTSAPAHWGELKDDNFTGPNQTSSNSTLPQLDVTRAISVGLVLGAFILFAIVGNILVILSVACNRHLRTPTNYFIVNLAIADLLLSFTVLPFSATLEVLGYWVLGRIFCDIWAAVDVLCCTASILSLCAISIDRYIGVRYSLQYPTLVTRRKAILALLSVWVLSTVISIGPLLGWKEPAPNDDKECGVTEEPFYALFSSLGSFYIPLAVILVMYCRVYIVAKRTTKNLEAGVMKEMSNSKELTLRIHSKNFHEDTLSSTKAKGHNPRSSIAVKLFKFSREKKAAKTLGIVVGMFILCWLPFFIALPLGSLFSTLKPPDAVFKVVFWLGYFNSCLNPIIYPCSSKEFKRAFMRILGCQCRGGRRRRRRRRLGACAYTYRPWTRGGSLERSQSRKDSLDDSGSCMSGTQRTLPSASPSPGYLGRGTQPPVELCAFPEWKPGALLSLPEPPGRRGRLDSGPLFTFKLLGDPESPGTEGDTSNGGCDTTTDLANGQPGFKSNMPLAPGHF
T4 sequence (P23944 whole entry): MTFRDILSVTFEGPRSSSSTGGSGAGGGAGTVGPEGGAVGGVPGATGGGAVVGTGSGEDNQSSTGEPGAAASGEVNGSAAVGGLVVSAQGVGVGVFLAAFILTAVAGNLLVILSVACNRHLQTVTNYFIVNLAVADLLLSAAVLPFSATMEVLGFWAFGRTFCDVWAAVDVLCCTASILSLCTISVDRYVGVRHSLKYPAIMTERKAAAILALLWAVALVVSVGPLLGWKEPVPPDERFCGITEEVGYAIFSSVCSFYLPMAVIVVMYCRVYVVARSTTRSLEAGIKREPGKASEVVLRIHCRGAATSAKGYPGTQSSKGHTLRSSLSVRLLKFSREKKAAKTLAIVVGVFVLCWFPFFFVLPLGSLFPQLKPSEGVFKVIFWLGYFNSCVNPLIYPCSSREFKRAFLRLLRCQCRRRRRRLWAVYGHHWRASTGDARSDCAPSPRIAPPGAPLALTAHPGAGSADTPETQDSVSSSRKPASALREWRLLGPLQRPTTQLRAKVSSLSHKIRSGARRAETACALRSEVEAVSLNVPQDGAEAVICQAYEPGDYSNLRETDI
T4 sequence (P43140 whole entry): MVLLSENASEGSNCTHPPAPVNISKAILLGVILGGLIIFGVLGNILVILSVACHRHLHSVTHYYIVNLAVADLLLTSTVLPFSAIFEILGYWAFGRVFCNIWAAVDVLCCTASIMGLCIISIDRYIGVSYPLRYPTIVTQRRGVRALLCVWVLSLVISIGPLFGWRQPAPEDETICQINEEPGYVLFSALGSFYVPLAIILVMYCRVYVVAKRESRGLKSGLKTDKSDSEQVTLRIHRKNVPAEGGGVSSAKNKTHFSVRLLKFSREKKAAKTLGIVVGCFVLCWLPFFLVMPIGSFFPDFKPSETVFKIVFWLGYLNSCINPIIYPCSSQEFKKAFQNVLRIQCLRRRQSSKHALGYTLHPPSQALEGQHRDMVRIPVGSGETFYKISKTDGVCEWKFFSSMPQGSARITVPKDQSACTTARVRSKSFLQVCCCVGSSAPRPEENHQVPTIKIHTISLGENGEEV

[7] = target: Adrenergic receptor alpha (Rattus norvegicus) (UniProt P15823+P23944+P43140+P22086+P19328+P22909); assay: Selectivity as ratio […] against alpha-2 receptor to that of alpha-1 receptor.; type: protein assay
[8] = target: T1, Adrenergic receptor alpha-2; assay: Alpha-2 adrenergic receptor antagonist activity in a rat vas deferens assay. Values ranges from 8.00-8.47; type: functional, tissue-based; how it was run: as §1
[9] = target: T4, Adrenergic receptor alpha-1; assay: Alpha-1 adrenergic receptor antagonist activity in a rat anococcygeus. Values ranges from 5.37-5.48; type: functional
[10] = target: T1, Adrenergic receptor alpha-2; assay: Alpha-2 adrenergic receptor antagonist activity in a rat vas deferens assay. Values ranges from 8.54-8.87; type: functional, tissue-based
[11] = target: T4, Adrenergic receptor alpha-1; assay: Alpha-1 adrenergic receptor antagonist activity in a rat anococcygeus. Values ranges from 6.35-6.44; type: functional
[12] = target: T1, Adrenergic receptor alpha-2; assay: Alpha-2 adrenergic receptor antagonist activity in a rat vas deferens assay. Values ranges from 7.77-8.21; type: functional, tissue-based
[13] = target: T3, Adrenergic receptor alpha-1 (Rattus norvegicus); assay: Alpha-1 adrenergic receptor antagonist activity relative to idazoxan.; type: functional
How it was run: (§3)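 The agonist was phenylephrine, tested on isolated rat anococcygeus under 0.5 g initial tension. At least five phenylephrine dose-response curves were run alone, then at least four in the presence of the analogue.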

[14] = target: T4, Adrenergic receptor alpha-1; assay: Alpha-1 adrenergic receptor activity in a rat anococcygeus. Values ranges from 5.49-6.90
[15] = target: T1, Adrenergic receptor alpha-2; assay: Alpha-2 adrenergic receptor antagonist activity in a rat vas deferens assay. Values ranges from 7.80-8.14; type: functional, tissue-based
[16] = target: T4, Adrenergic receptor alpha-1; assay: Alpha-1 adrenergic receptor antagonist activity in a rat anococcygeus. Values ranges from 5.19-5.44; type: functional
[17] = target: T3, Adrenergic receptor alpha-1 (Rattus norvegicus); assay: post-synaptic antagonist activity towards adrenergic receptor was determined. Concentration giving a dose response to phenylephrine (idazoxan=1) was reported.; type: functional; how it was run: as §3
[18] = target: T4, Adrenergic receptor alpha-1; assay: Alpha-1 adrenergic receptor antagonist activity in a rat anococcygeus. Values ranges from 6.35-6.88; type: functional
[19] = target: T1, Adrenergic receptor alpha-2; assay: Alpha-2 adrenergic receptor antagonist activity in a rat vas deferens assay. Values ranges from 8.74-9.17; type: functional; how it was run: as §1

| pA2 [1] | Postsynaptic antagonist [4] | Relative potency [5] | pA2 [6] | pA2 [8] | pA2 [9] | pA2 [18] | pA2 [19] | Compound | Relative potency [2] | potency relative to idazoxan [3] | Ratio [7] | pA2 [10] | pA2 [11] | pA2 [12] | Relative potency [13] | pA2 [14] | pA2 [15] | pA2 [16] | Postsynaptic antagonist [17] |
| --- | --- | --- | --- | --- | --- | --- | --- | --- | --- | --- | --- | --- | --- | --- | --- | --- | --- | --- | --- |
| 8.37 | 2.2 | 2.4 | 6.7 | – | – | – | – | CCCCOC1(C2=NCCN2)COc2ccccc2O1 (configuration not stated) | 0.7 | 1.6 | 0.7 | – | – | – | – | – | – | – | – |
| – | 0.07 | 0.1 | – | 8.21 | 5.42 | – | – | C=C(C)C1(C2=NCCN2)COc2ccccc2O1.Cl (configuration not stated) | 0.5 | 0.4 | 5.7 | – | – | – | – | – | – | – | – |
| – | 3.2 | 1.7 | – | – | – | 6.56 | 8.92 | CCCC1(C2=NCCN2)COc2ccccc2O1 (configuration not stated) | 2.6 | 4.8 | 1.5 | – | – | – | – | – | – | – | – |

| Compound | pA2 [1] | Postsynaptic antagonist [4] | Relative potency [5] | pA2 [6] | pA2 [8] | pA2 [9] | pA2 [18] | pA2 [19] | Relative potency [2] | potency relative to idazoxan [3] | Ratio [7] | pA2 [10] | pA2 [11] | pA2 [12] | Relative potency [13] | pA2 [14] | pA2 [15] | pA2 [16] | Postsynaptic antagonist [17] |
| --- | --- | --- | --- | --- | --- | --- | --- | --- | --- | --- | --- | --- | --- | --- | --- | --- | --- | --- | --- |
| CCC1(C2=NCCN2)COc2ccccc2O1 (configuration not stated) | – | 2.25 | 1.2 | – | – | – | – | – | 1.6 | 3 | 1.3 | 8.87 | 6.44 | – | – | – | – | – | – |
| C1=C(C2(C3=NCCN3)COc3ccccc3O2)CC1.Cl (configuration not stated) | – | 0.13 | – | – | – | – | – | – | 0.3 | 0.3 | 2.3 | – | – | 8.21 | 0.3 | 6.9 | – | – | – |
| CC1(C2=NCCN2)COc2ccccc2O1.Cl (configuration not stated) | – | – | 0.1 | – | – | – | – | – | 0.3 | 0.67 | 2.4 | – | – | – | – | – | 8.14 | 5.44 | 0.28 |
